Measurements from ChEMBL document CHEMBL5608187, “Discovery of pyridoquinoxaline-based new P-gp inhibitors as coadjutant against Multi Drug Resistance in cancer” (Eur J Med Chem, 2024).

Tests used:
Type in all cases: cell-based
[1] = target: T1, ATP-dependent translocase ABCB1 (Homo sapiens, UniProt P08183); assay: Inhibition of P-gp in human HCT-15 cells assessed as increase in green fluorescence intensity at 0.1 to 10 uM incubated for 15 mins followed by incubation with EFFLUX-ID Green Detection Reagent and Hoeschst-33342 dye and measured after 30 mins by fluorescence analysis; details: hct-15, 0.25 h, dose 0.1-10 µM
Method in brief: (§1)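 5000 cells/well in phenol-red-free medium plated 24 h before; compounds 0.1, 1, 10 µM for 15 min, then EFLUXX-ID Green reagent (1:200) plus Hoechst-33342 1 µg/mL, 30 min 37 °C. Widefield imaging; median green intensity from 250 cells per well normalized to untreated wells. Mean ± SD of three wells; one-tailed t-test.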

[2] = target: T1, ATP-dependent translocase ABCB1; assay: Inhibition of P-gp in human A498 cells assessed as increase in green fluorescence intensity at 0.1 to 10 uM incubated for 15 mins followed by incubation with EFFLUX-ID Green Detection Reagent and Hoeschst-33342 dye and measured after 30 mins by fluorescence analysis; details: a498, 0.25 h, dose 0.1-10 µM; method in brief: as §1
[3] = target: T1, ATP-dependent translocase ABCB1; assay: Inhibition of P-gp in human HT1197 cells assessed as increase in green fluorescence intensity at 0.1 to 10 uM incubated for 15 mins followed by incubation with EFFLUX-ID Green Detection Reagent and Hoeschst-33342 dye and measured after 30 mins by fluorescence analysis; details: ht1197, 0.25 h, dose 0.1-10 µM; method in brief: as §1
[4] = target: T1, ATP-dependent translocase ABCB1; assay: Inhibition of P-gp in human CAKI-2 cells assessed as increase in green fluorescence intensity at 0.1 to 10 uM incubated for 15 mins followed by incubation with EFFLUX-ID Green Detection Reagent and Hoeschst-33342 dye and measured after 30 mins by fluorescence analysis; details: caki-2, 0.25 h, dose 0.1-10 µM; method in brief: as §1

T1 sequence (P08183 whole entry): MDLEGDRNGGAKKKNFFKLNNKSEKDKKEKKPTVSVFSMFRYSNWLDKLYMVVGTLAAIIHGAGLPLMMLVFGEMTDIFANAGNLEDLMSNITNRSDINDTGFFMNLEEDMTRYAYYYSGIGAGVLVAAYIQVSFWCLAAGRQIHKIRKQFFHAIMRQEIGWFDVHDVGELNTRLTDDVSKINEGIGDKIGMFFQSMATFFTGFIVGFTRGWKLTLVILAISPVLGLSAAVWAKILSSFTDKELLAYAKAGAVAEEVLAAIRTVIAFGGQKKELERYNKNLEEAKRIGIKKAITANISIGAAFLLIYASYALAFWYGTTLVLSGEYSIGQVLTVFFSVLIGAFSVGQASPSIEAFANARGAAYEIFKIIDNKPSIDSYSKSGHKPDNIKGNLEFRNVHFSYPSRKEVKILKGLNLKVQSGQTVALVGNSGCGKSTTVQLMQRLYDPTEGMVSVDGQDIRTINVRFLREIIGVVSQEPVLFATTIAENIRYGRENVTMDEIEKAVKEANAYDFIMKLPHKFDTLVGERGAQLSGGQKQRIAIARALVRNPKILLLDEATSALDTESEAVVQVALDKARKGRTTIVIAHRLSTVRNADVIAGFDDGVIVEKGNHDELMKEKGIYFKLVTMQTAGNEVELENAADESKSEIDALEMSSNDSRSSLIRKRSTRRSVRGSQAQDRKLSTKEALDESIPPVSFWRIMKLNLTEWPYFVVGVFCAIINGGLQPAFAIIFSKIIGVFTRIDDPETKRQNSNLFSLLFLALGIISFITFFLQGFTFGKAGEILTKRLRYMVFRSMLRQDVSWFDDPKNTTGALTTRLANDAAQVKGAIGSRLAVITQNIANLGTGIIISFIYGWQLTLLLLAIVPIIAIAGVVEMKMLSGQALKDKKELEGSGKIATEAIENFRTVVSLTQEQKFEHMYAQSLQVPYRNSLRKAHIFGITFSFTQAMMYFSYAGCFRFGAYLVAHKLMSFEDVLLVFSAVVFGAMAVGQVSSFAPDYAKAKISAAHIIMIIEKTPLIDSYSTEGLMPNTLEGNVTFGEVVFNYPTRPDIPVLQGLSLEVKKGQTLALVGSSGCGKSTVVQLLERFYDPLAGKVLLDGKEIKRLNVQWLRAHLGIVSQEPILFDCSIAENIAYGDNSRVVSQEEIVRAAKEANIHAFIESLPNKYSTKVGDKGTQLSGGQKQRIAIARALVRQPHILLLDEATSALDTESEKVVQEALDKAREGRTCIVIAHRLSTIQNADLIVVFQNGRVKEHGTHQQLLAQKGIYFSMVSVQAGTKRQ

Structure (SMILES) | inhibition (INH) [1] | inhibition (INH) [2] | inhibition (INH) [3] | inhibition (INH) [4]
COC(=O)c1ccccc1SCc1nc2cc3cccnc3cc2nc1CSc1ccccc1C(=O)OC | Active | Not Active | Active | Active
COC(=O)c1ccc(OCc2nc3cc4cccnc4cc3nc2COc2ccc(C(=O)OC)cc2OC)c(OC)c1 | Active | Not Active | Active | Active
COc1cc(NC(=O)c2cc(Cl)ccc2OCc2nc3cc4cccnc4cc3nc2COc2ccc(Cl)cc2C(=O)Nc2cc(OC)cc(OC)c2)cc(OC)c1 | Active | Not Active | Active | Active
COc1cc(NC(=O)c2cc(Cl)ccc2OCc2nc3cc4cccnc4cc3nc2COc2ccc(Cl)cc2C(=O)Nc2cc(OC)c(OC)c(OC)c2)cc(OC)c1OC | Active | Not Active | Active | Active
COc1ccc(NC(=O)c2cc(Cl)ccc2OCc2nc3cc4cccnc4cc3nc2COc2ccc(Cl)cc2C(=O)Nc2ccc(OC)cc2)cc1 | Active | Not Active | Active | Active

Continued, values first:

inhibition (INH) [1] | inhibition (INH) [2] | inhibition (INH) [3] | inhibition (INH) [4] | Structure (SMILES)
Active | Not Active | Active | Active | O=C(Nc1ccc(Cl)c(Cl)c1)c1ccccc1OCc1nc2cc3cccnc3cc2nc1COc1ccccc1C(=O)Nc1ccc(Cl)c(Cl)c1
Active | Not Active | Active | Active | N#Cc1ccc(OCc2nc3cc4cccnc4cc3nc2COc2ccc(C#N)cc2)cc1
Active | Not Active | Active | Active | COc1ccc(NC(=O)c2ccccc2OCc2nc3cc4cccnc4cc3nc2COc2ccccc2C(=O)Nc2ccc(OC)cc2)cc1
